According to ChEMBL document CHEMBL2203235, “Optimization of a natural product-based class of γ-secretase modulators” (J Med Chem, 2012):

How the values were obtained:
CHO-2B7 = test: Modulation of gamma secretase in CHO-2B7 cells assessed as reduction in amyloid beta 40 level at 20 uM after 5 hrs by MSD ELISA; assay type: cell-based; set-up: scale not given: the % may be the effect or the level left; settings: Cricetulus griseus
[1] = Modulation of gamma secretase in CHO-2B7 cells assessed as reduction in amyloid beta 42 level after 5 hrs by MSD ELISA; assay type: cell-based; settings: Cricetulus griseus, CHO-2B7, 5 h
Liver microsomes = test: Metabolic stability in human liver microsomes at 1 uM after 60 mins by LC/MS/MS analysis; settings: 1 h
[2] = Modulation of gamma secretase in CHO-2B7 cells assessed as reduction in amyloid beta 40 level after 5 hrs by MSD ELISA; assay type: cell-based; settings: Cricetulus griseus, CHO-2B7, 5 h
[3] = Metabolic stability in human liver microsomes assessed as compound remaining at 1 uM at 60 mins by LC/MS/MS analysis in absence of NADPH; assay type: ADME, Microsome; settings: liver microsomes, read-out: Stability
Method in brief: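 Human liver microsomes were run without NADPH as a qualitative read of susceptibility to enzymatic hydrolysis. The read-out was percent parent remaining at 60 min.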

Row | SMILES | Activity (CHO-2B7) [%] | IC50 [1] [nM] | Stability (Liver microsomes) | IC50 [2] [nM] | remaining at 1 h, 1 µM [3] [%]
1 | CCO[C@@H]([C@H]1C[C@@H](C)[C@H]2[C@H](O1)[C@H](O)[C@@]1(C)[C@@H]3CC[C@H]4C(C)(C)[C@@H](OC(=O)NC)CC[C@@]45C[C@@]35CC[C@]21C)C(C)(C)O | 47 | 360 | Stable |  | 
2 | CC(C)[C@@H](OC(=O)N1CCC1)[C@H]1C[C@@H](C)[C@H]2[C@H](O1)[C@H](O)[C@@]1(C)[C@@H]3CC[C@H]4C(C)(C)[C@@H](O[C@H]5CN(C(=O)CNS(=O)(=O)C(F)(F)F)CCO5)CC[C@@]45C[C@@]35CC[C@]21C | 49 | 1300 | Stable |  | 
3 | CC(C)[C@@H](OC(=O)N1CCC1)[C@H]1C[C@@H](C)[C@H]2[C@H](O1)[C@H](O)[C@@]1(C)[C@@H]3CC[C@H]4C(C)(C)[C@@H](O[C@H]5CN(CC(=O)O)CCO5)CC[C@@]45C[C@@]35CC[C@]21C | 41 | 700 | Stable |  | 
4 | CC(C)[C@@H](OC(=O)N(C)C)[C@H]1C[C@@H](C)[C@H]2[C@H](O1)[C@H](O)[C@@]1(C)[C@@H]3CC[C@H]4C(C)(C)[C@@H](O[C@H]5CNCCO5)CC[C@@]45C[C@@]35CC[C@]21C |  | 580 |  | 5900 | 114
5 | CCO[C@@H]([C@H]1C[C@@H](C)[C@H]2[C@H](O1)[C@H](O)[C@@]1(C)[C@@H]3CC[C@H]4C(C)(C)[C@@H](OC(=O)NCCNS(=O)(=O)C(F)(F)F)CC[C@@]45C[C@@]35CC[C@]21C)C(C)(C)O | 13 | 710 | Stable |  | 
6 | CO[C@@H]([C@H]1C[C@@H](C)[C@H]2[C@H](O1)[C@H](O)[C@@]1(C)[C@@H]3CC[C@H]4C(C)(C)[C@@H](O[C@H]5CN(C6COC6)CCO5)CC[C@@]45C[C@@]35CC[C@]21C)C(C)(C)O |  | 690 |  | 9900 | 93
7 | CC(C)[C@@H](OC(=O)N(C)C)[C@H]1C[C@@H](C)[C@H]2[C@H](O1)[C@H](O)[C@@]1(C)[C@@H]3CC[C@H]4C(C)(C)[C@@H](O)CC[C@@]45C[C@@]35CC[C@]21C |  | 1000 |  | 10000 | 81
8 | C=C(C)CO[C@@H]([C@H]1C[C@@H](C)[C@H]2[C@H](O1)[C@H](O)[C@@]1(C)[C@@H]3CC[C@H]4C(C)(C)[C@@H](O[C@H]5CN(C6COC6)CCO5)CC[C@@]45C[C@@]35CC[C@]21C)C(C)(C)O |  | 340 |  | 11000 | 84
9 | CC(=O)O[C@@H]([C@H]1C[C@@H](C)[C@H]2[C@H](O1)[C@H](O)[C@@]1(C)[C@@H]3CC[C@H]4C(C)(C)[C@@H](OC(=O)N5CCOCC5)CC[C@@]45C[C@@]35CC[C@]21C)C(C)(C)O |  | 310 |  | 14000 | 2
10 | CCO[C@@H]([C@H]1C[C@@H](C)[C@H]2[C@H](O1)[C@H](O)[C@@]1(C)[C@@H]3CC[C@H]4C(C)(C)[C@@H](OC(N)=O)CC[C@@]45C[C@@]35CC[C@]21C)C(C)(C)O |  | 210 | Stable | 3900 | 116
11 | CCO[C@@H]([C@H]1C[C@@H](C)[C@H]2[C@H](O1)[C@H](O)[C@@]1(C)[C@@H]3CC[C@H]4C(C)(C)[C@@H](O)CC[C@@]45C[C@@]35CC[C@]21C)C(C)(C)O |  | 350 |  | 5500 | 100
12 | CC(C)[C@@H](OC(=O)N1CCC1)[C@H]1C[C@@H](C)[C@H]2[C@H](O1)[C@H](O)[C@@]1(C)[C@@H]3CC[C@H]4C(C)(C)[C@@H](OC(=O)N5CCOCC5)CC[C@@]45C[C@@]35CC[C@]21C |  | 360 | Stable | 11000 | 104
13 | CC(=O)O[C@@H]([C@H]1C[C@@H](C)[C@H]2[C@H](O1)[C@H](O)[C@@]1(C)[C@@H]3CC[C@H]4C(C)(C)[C@@H](OC(N)=O)CC[C@@]45C[C@@]35CC[C@]21C)C(C)(C)O | 37 | 200 |  |  | 
14 | CNC(=O)O[C@H](C(C)C)[C@H]1C[C@@H](C)[C@H]2[C@H](O1)[C@H](O)[C@@]1(C)[C@@H]3CC[C@H]4C(C)(C)[C@@H](O)CC[C@@]45C[C@@]35CC[C@]21C |  | 890 |  | 8500 | 96
15 | CCO[C@@H]([C@H]1C[C@@H](C)[C@H]2[C@H](O1)[C@H](O)[C@@]1(C)[C@@H]3CC[C@H]4C(C)(C)[C@@H](OC(=O)NC5CNC5)CC[C@@]45C[C@@]35CC[C@]21C)C(C)(C)O |  | 53 | Stable | 1900 | 92
16 | CC(C)[C@@H](OC(N)=O)[C@H]1C[C@@H](C)[C@H]2[C@H](O1)[C@H](O)[C@@]1(C)[C@@H]3CC[C@H]4C(C)(C)[C@@H](OC(N)=O)CC[C@@]45C[C@@]35CC[C@]21C |  | 700 |  | 1200 | 103
17 | C[C@@H]1C[C@H](COC(N)=O)O[C@H]2[C@H]1[C@@]1(C)CC[C@@]34C[C@@]35CC[C@H](O[C@H]3CN(C(=O)CC6CC6)CCO3)C(C)(C)[C@@H]5CC[C@H]4[C@]1(C)[C@H]2O |  | 840 |  | 35000 | 77
18 | CNC(=O)OC[C@H]1C[C@@H](C)[C@H]2[C@H](O1)[C@H](O)[C@@]1(C)[C@@H]3CC[C@H]4C(C)(C)[C@@H](O[C@H]5CN(C(=O)CC6CC6)CCO5)CC[C@@]45C[C@@]35CC[C@]21C |  | 350 |  | 81000 | 81
19 | CC(=O)O[C@H](C(C)C)[C@H]1C[C@@H](C)[C@H]2[C@H](O1)[C@H](O)[C@@]1(C)[C@@H]3CC[C@H]4C(C)(C)[C@@H](O)CC[C@@]45C[C@@]35CC[C@]21C |  | 780 |  | 7500 | 0
20 | CC(C)CO[C@@H]([C@H]1C[C@@H](C)[C@H]2[C@H](O1)[C@H](O)[C@@]1(C)[C@@H]3CC[C@H]4C(C)(C)[C@@H](O[C@H]5CN(C6COC6)CCO5)CC[C@@]45C[C@@]35CC[C@]21C)C(C)(C)O |  | 3000 |  | 6000 | 78
21 | CCO[C@@H]([C@H]1C[C@@H](C)[C@H]2[C@H](O1)[C@H](O)[C@@]1(C)[C@@H]3CC[C@H]4C(C)(C)[C@@H](OC(=O)N5CCOCC5)CC[C@@]45C[C@@]35CC[C@]21C)C(C)(C)O |  | 220 |  | 2000 | 77
22 | CNC(=O)O[C@H](C(C)C)[C@H]1C[C@@H](C)[C@H]2[C@H](O1)[C@H](O)[C@@]1(C)[C@@H]3CC[C@H]4C(C)(C)[C@@H](O[C@H]5CNCCO5)CC[C@@]45C[C@@]35CC[C@]21C |  | 480 |  | 4300 | 95
23 | CNC(=O)O[C@H](C(C)C)[C@H]1C[C@@H](C)[C@H]2[C@H](O1)[C@H](O)[C@@]1(C)[C@@H]3CC[C@H]4C(C)(C)[C@@H](OC(=O)NC5CNC5)CC[C@@]45C[C@@]35CC[C@]21C |  | 120 |  | 5000 | 110
